From ChEMBL document CHEMBL2021764, “2-Aminothiophenes as building blocks in heterocyclic synthesis: synthesis and antimicrobial evaluation of a new class of pyrido[1,2-a]thieno[3,2-e]pyrimidine, quinoline and pyridin-2-one derivatives” (2012)

What was measured:
Type in all cases: functional
[1] = test system: Serratia marcescens; experiment: Antibacterial activity against Serratia marcescens 155449 at 1 mg/ml after 24 hrs by agar-well diffusion technique; conditions: Serratia marcescens, 155449, 24 h; read-out: DIZ
How it was run: (§1)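 Each bacterial strain (0.1 ml) was spread on nutrient agar, and 4 mm wells were cut with a sterile cork borer. Wells were loaded with test chemical at a final 1 mg ml^-1, then incubated at 37 °C for 24 h. Inhibition zone diameters around the wells were measured, averaged over 3 replicas.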

[2] = test system: Escherichia coli; experiment: Antibacterial activity against Escherichia coli 124300 at 1 mg/ml after 24 hrs by agar-well diffusion technique; conditions: Escherichia coli, 124300, 24 h; read-out: DIZ; how it was run: as §1
[3] = test system: Saccharomyces cerevisiae; experiment: Antifungal activity against Saccharomyces cerevisiae 156250 at 1 mg/ml after 48 hrs by agar-well diffusion technique; conditions: Saccharomyces cerevisiae, 156250, 48 h; read-out: DIZ
How it was run: (§2)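 Yeast (0.1 ml) was spread on potato dextrose agar, and 4 mm wells were cut with a sterile cork borer. Wells were loaded with test chemical at a final 1 mg ml^-1, then incubated at 25 °C for 48 h. Inhibition zones around the wells were measured, averaged over 3 replicas.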

[4] = test system: Staphylococcus aureus; experiment: Antibacterial activity against Staphylococcus aureus 155554A at 1 mg/ml after 24 hrs by agar-well diffusion technique; conditions: read-out: DIZ; how it was run: as §1
[5] = test system: Candida albicans; experiment: Antifungal activity against Candida albicans 155965 at 1 mg/ml after 48 hrs by agar-well diffusion technique; conditions: Candida albicans, 155965, 48 h; read-out: DIZ; how it was run: as §2
[6] = test system: Pseudomonas aeruginosa; experiment: Antibacterial activity against Pseudomonas aeruginosa 155250A at 1 mg/ml after 24 hrs by agar-well diffusion technique; conditions: read-out: DIZ; how it was run: as §1
[7] = test system: Bacillus subtilis; experiment: Antibacterial activity against Bacillus subtilis 154921 at 1 mg/ml after 24 hrs by agar-well diffusion technique; conditions: Bacillus subtilis, 154921, 24 h; read-out: DIZ; how it was run: as §1

Structure (SMILES)	zone of inhibition at 1000 µg/mL [1]	zone of inhibition at 1000 µg/mL [2]	zone of inhibition at 1000 µg/mL [3]	zone of inhibition at 1000 µg/mL [4]	zone of inhibition at 1000 µg/mL [5]	zone of inhibition at 1000 µg/mL [6]	zone of inhibition at 1000 µg/mL [7]
N#Cc1c(-c2cccs2)c(C#N)c2[nH]c(=O)c3c(-c4ccc(Cl)cc4)csc3n2c1=N	2.6 mm	4 mm	0 mm	0 mm	12 mm	10.6 mm	2 mm
Cc1cccc(-c2ccc(C(=O)Nc3scc(-c4ccccc4)c3C#N)c(=O)[nH]2)n1	0 mm	0 mm	0 mm	0 mm	0 mm	4 mm	0 mm
N#Cc1c(-c2ccc(Cl)cc2)csc1NC(=O)c1cc2ccccc2[nH]c1=O		8 mm		8 mm		11 mm	10.5 mm
CN(C)c1ccc(/C=C(\C#N)C(=O)Nc2scc(-c3ccccc3)c2C#N)cc1	7.3 mm	2 mm	0 mm	0 mm	0 mm	4 mm	0 mm
CN(C)/C=C(\C#N)C(=O)Nc1scc(-c2ccc(Cl)cc2)c1C#N	7 mm	4 mm	1.3 mm	0 mm	0 mm	4 mm	1 mm
N#Cc1c(-c2ccccc2)c(C#N)c2[nH]c(=O)c3c(-c4ccc(Cl)cc4)csc3n2c1=N	4 mm	4 mm	4 mm	0 mm	0 mm	6 mm	2 mm
CN(C)/C=C(\C#N)C(=O)Nc1scc(-c2ccccc2)c1C#N	3.3 mm	4 mm	1.3 mm	0 mm	4 mm	10.8 mm	1.6 mm
N#Cc1c(-c2ccccc2)csc1NC(=O)c1cc2ccccc2[nH]c1=O	6 mm	8.6 mm	14 mm	12 mm	16 mm	10 mm	11 mm
N#Cc1c(-c2ccccc2)c(C#N)c2[nH]c(=O)c3c(-c4ccccc4)csc3n2c1=N	4.6 mm	6.3 mm	2.6 mm	0 mm	2 mm	4 mm	4 mm
N#Cc1cc(C#N)c2[nH]c(=O)c3c(-c4ccc(Cl)cc4)csc3n2c1=N	3.3 mm	2 mm	0 mm	2.6 mm	0 mm	8 mm	6 mm
N#Cc1c(-c2ccccc2)csc1NC(=O)c1ccc(-c2ccccc2)[nH]c1=O	2 mm	3.3 mm	1.3 mm	0 mm	0 mm	5.3 mm	1.6 mm
N#Cc1c(-c2ccccc2)csc1NC(=O)c1cn[nH]c1N	0.7 mm	2.6 mm	2.6 mm	0 mm	4 mm	6.6 mm	2 mm
N#CCC(=O)Nc1scc(-c2ccccc2)c1C#N	2 mm	4 mm	2.6 mm	0 mm	4 mm	4 mm	2 mm
CCOC(=O)c1sc2c(c1C)c(=O)[nH]c1c(C#N)c(-c3ccc(Cl)cc3)c(C#N)c(=N)n12	4.6 mm	8 mm	0 mm	0 mm	0 mm	6 mm	2 mm
N#Cc1c(-c2ccc(Cl)cc2)c(C#N)c2[nH]c(=O)c3c(-c4ccccc4)csc3n2c1=N	3.3 mm	4.6 mm	1.3 mm	0 mm	0 mm		1.6 mm
Cc1ccc(-c2c(C#N)c(=N)n3c([nH]c(=O)c4c(-c5ccc(Cl)cc5)csc43)c2C#N)cc1	4 mm	3.3 mm	2 mm	0 mm	0 mm	6 mm	2 mm
COc1ccc(-c2c(C#N)c(=N)n3c([nH]c(=O)c4c(-c5ccc(Cl)cc5)csc43)c2C#N)cc1	4 mm	4 mm	0 mm	0 mm	0 mm	13.1 mm	2 mm
N#Cc1c(-c2cccs2)c(C#N)c2[nH]c(=O)c3c(-c4ccccc4)csc3n2c1=N	0 mm	4 mm	0 mm	0 mm	0 mm	11.3 mm	3.3 mm
N#Cc1c(-c2ccc([N+](=O)[O-])cc2)c(C#N)c2[nH]c(=O)c3c(-c4ccccc4)csc3n2c1=N	4.6 mm	4 mm	0 mm	0 mm	0 mm		2 mm
CCOC(=O)c1sc(NC(=O)CC#N)c(C#N)c1C		7 mm	0 mm		0 mm		7 mm
N#CCC(=O)Nc1scc(-c2ccc(Cl)cc2)c1C#N	1.3 mm	4 mm	3 mm	0 mm	0 mm	4 mm	4.6 mm
N#Cc1c(-c2ccccc2)csc1NC(=O)c1ccc(-c2cccs2)[nH]c1=O	2 mm	2 mm	2 mm	0 mm	0 mm	4 mm	2 mm
CN(C)c1ccc(/C=C(\C#N)C(=O)Nc2scc(-c3ccc(Cl)cc3)c2C#N)cc1	2 mm	2 mm	0 mm	0 mm	0 mm	6 mm	3.6 mm
N#Cc1c(-c2ccc(Cl)cc2)csc1NC(=O)c1cn[nH]c1N	2 mm	0 mm	4 mm	2 mm	6.6 mm	3.3 mm	7.3 mm
N#Cc1c(-c2ccc(Cl)cc2)c(C#N)c2[nH]c(=O)c3c(-c4ccc(Cl)cc4)csc3n2c1=N	2.6 mm	4 mm	0.7 mm	0 mm	0 mm	7 mm	3.3 mm
N#Cc1c(-c2ccc(Cl)cc2)csc1N	0 mm	4 mm	7 mm	6.6 mm	2.6 mm	5 mm	11 mm
N#Cc1c(-c2ccccc2)csc1N	11.3 mm	10.6 mm	16 mm	21 mm	18 mm	10.6 mm	14.6 mm
CCOC(=O)c1sc(NC(=O)/C(C#N)=N/Nc2ccccc2)c(C#N)c1C	2.6 mm	0 mm	0 mm	14 mm	0 mm	6 mm	13 mm
